Measurements from ChEMBL document CHEMBL4020757, “Lathyrol and epoxylathyrol derivatives: Modulation of Cdr1p and Mdr1p drug-efflux transporters of Candida albicans in Saccharomyces cerevisiae model” (Bioorg Med Chem, 2017).
Values after ≈ are worked out from the molar mass of the structure shown.

Key:
Candida albicans [1] = test: Inhibition of Candida albicans CDR1 expressed in Saccharomyces cerevisiae AD assessed as ratio of compound MIC80 in combinantion with fluconazole to compound alone MIC80 for Saccharomyces cerevisiae AD by checkerboard method
How it was run: (§1)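 Checkerboard per CLSI with 10⁴ cells of AD-CDR1, AD-MDR1 or AD1-8u⁻, grown 48 h at 30 °C. Fluconazole 4-209 μM crossed with compound 0.25-400 μM, growth read by optical density. Compound FIC is the compound MIC in combination with fluconazole divided by its MIC alone.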

Candida albicans [2] = test: Inhibition of Candida albicans MDR1 expressed in Saccharomyces cerevisiae AD assessed as potentiation of fluconazole-induced antifungal activity against Saccharomyces cerevisiae AD by checkerboard method
How it was run: (§2)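 Checkerboard per CLSI in AD1-8u⁻ control, AD-CDR1 or AD-MDR1 cells (10⁴ cells) grown 48 h at 30 °C. Fluconazole 4-209 μM crossed with compound 0.25-400 μM. Growth read by optical density. FIC of each agent is its MIC in combination divided by its MIC alone. FICI is the sum of the fluconazole and compound FICs, with values below 0.5 taken as synergy.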

Saccharomyces cerevisiae [3] = test: Antifungal activity against Saccharomyces cerevisiae AD over-expressing Candida albicans CDR1 after 48 hrs; format: functional
How it was run: (§3)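 Yeast (10⁴ cells) grown in YEPD at 30 °C for 48 h with inhibitors at 0.25-400 μM (DMSO stocks); growth read by optical density, inhibitor-free growth set as 100%. MIC80 = concentration giving 80% growth inhibition. RI = MIC80 in AD-CDR1 or AD-MDR1 divided by MIC80 in control AD1-8u⁻. Means ± SD, duplicate samples, at least three independent experiments.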

Candida albicans [4] = test: Inhibition of Candida albicans MDR1 expressed in Saccharomyces cerevisiae AD assessed as reduction in nile red dye efflux at 70 uM after 30 mins by flow cytometry relative to control
How it was run: (§4)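 AD-CDR1 or AD-MDR1 cells grown in YEPD at 30 °C with shaking from OD600 0.1 to 0.25, then resuspended as a 5% suspension in 1:2 YEPD:water. Nile Red (final 7 μM) added with or without compound at 70 μM, 30 min at 30 °C. Cells washed twice and 10,000 cells analysed by flow cytometry. Efflux rate expressed relative to untreated control cells. Means ± SD, three independent experiments.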

[5] = Lipophilicity, log P of the compound; format: physicochemical; conditions: octanol/water
Candida albicans [6] = test: Inhibition of Candida albicans MDR1 expressed in Saccharomyces cerevisiae AD assessed as ratio of compound MIC80 in combinantion with fluconazole to compound alone MIC80 for Saccharomyces cerevisiae AD by checkerboard method; how it was run: as §1
Saccharomyces cerevisiae [7] = test: Resistance index, ratio of MIC80 for Saccharomyces cerevisiae AD over-expressing Candida albicans CDR1 to MIC80 for Saccharomyces cerevisiae AD1-8u(-); format: functional; how it was run: as §3
Candida albicans [8] = test: Inhibition of Candida albicans CDR1 expressed in Saccharomyces cerevisiae AD assessed as reduction in nile red dye efflux at 70 uM after 30 mins by flow cytometry relative to control; how it was run: as §4
Saccharomyces cerevisiae [9] = test: Antifungal activity against Saccharomyces cerevisiae AD1-8u(-) after 48 hrs; format: functional
How it was run: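 S. cerevisiae AD1-8u⁻ control strain revived from glycerol stock on YEPD plates and grown in YEPD at 30 °C. 10⁴ cells exposed to compound at 0.25-400 μM for 48 h at 30 °C. Growth read as optical density, with no-inhibitor growth as 100%. MIC80 is the concentration giving 80% growth inhibition. Means ± SD of duplicates from at least three independent experiments.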

Candida albicans [10] = test: Inhibition of Candida albicans CDR1 expressed in Saccharomyces cerevisiae AD assessed as potentiation of fluconazole-induced antifungal activity against Saccharomyces cerevisiae AD by checkerboard method; how it was run: as §2
Saccharomyces cerevisiae [11] = test: Antifungal activity against Saccharomyces cerevisiae AD over-expressing Candida albicans MDR1 after 48 hrs; format: functional; how it was run: as §3
Saccharomyces cerevisiae [12] = test: Potentiation of fluconazole-induced antifungal activity against Saccharomyces cerevisiae AD1-8u(-) by checkerboard method; format: functional; how it was run: as §2
Saccharomyces cerevisiae [13] = test: Resistance index, ratio of MIC80 for Saccharomyces cerevisiae AD over-expressing Candida albicans MDR1 to MIC80 for Saccharomyces cerevisiae AD1-8u(-); format: functional; how it was run: as §3
Saccharomyces cerevisiae [14] = test: Synergistic antifungal activity against Saccharomyces cerevisiae AD1-8u(-) assessed as ratio of compound MIC80 in combinantion with fluconazole to compound alone MIC80 by checkerboard method; format: functional; how it was run: as §1

| Compound | Ratio (Candida albicans [1]) | fractional inhibitory concentration index (FICI) (Candida albicans [2]) | MIC80 (Saccharomyces cerevisiae [3]) [µM] | inhibition (Candida albicans [4]) [%] | logP [5] | Ratio (Candida albicans [6]) | Ratio (Saccharomyces cerevisiae [7]) | inhibition (Candida albicans [8]) [%] | MIC80 (Saccharomyces cerevisiae [9]) [µM] | fractional inhibitory concentration index (FICI) (Candida albicans [10]) | MIC80 (Saccharomyces cerevisiae [11]) [µM] | fractional inhibitory concentration index (FICI) (Saccharomyces cerevisiae [12]) | Ratio (Saccharomyces cerevisiae [13]) | Ratio (Saccharomyces cerevisiae [14]) |
| --- | --- | --- | --- | --- | --- | --- | --- | --- | --- | --- | --- | --- | --- | --- |
| CCCC(=O)O[C@@H]1[C@@H]2[C@@H](OC(=O)CCC)[C@]3(CC[C@H]4[C@@H](/C=C(\C)C(=O)[C@@]2(OC(=O)CCC)C[C@@H]1C)C4(C)C)CO3 | 1 | 1.3 | 762 (≈ 427 µg/mL) | 85 | 4.3 | 1 | 0.85 | 35 | 892 (≈ 500 µg/mL) | 1.4 | 801 (≈ 449 µg/mL) | 2 | 0.89 | 1 |
| C=C1CC[C@H]2[C@@H](/C=C(\C)C(=O)[C@@]3(O)C[C@H](C)[C@H](O)[C@@H]3[C@H]1OC(=O)c1cccc(OC)c1)C2(C)C | 1 | 1.3 | 992 (≈ 465 µg/mL) | 35 | 3.42 | 1 | 0.92 | 80 | 1070 (≈ 500 µg/mL) | 1.4 | 1120 (≈ 526 µg/mL) | 2 | 1.05 | 1 |
| C/C1=C\[C@@H]2[C@H](CC[C@]3(CO3)[C@H](O)[C@H]3[C@@H](O)[C@@H](C)C[C@]3(O)C1=O)C2(C)C | 1 | 1.3 | 2800 (≈ 981 µg/mL) | 85 | 1.91 | 1 | 4 | 30 | 714 (≈ 250 µg/mL) | 1.4 | 2800 (≈ 981 µg/mL) | 2 | 4 | 1 |
| C=C1CC[C@H]2[C@@H](/C=C(\C)C(=O)[C@@]3(O)C[C@H](C)[C@H](O)[C@@H]3[C@H]1OC(=O)c1cccc(Br)c1)C2(C)C | 1 | 1.3 | 901 (≈ 466 µg/mL) | 30 | 3.11 | 1 | 0.93 | 85 | 968 (≈ 501 µg/mL) | 1.4 | 884 (≈ 457 µg/mL) | 2 | 0.91 | 1 |
| C/C1=C\[C@@H]2[C@H](CC[C@]3(CO3)[C@H](OC(=O)c3ccc(C)cc3)[C@H]3[C@@H](OC(=O)c4ccc(C)cc4)[C@@H](C)C[C@]3(O)C1=O)C2(C)C | 1 | 1.3 | 789 (≈ 463 µg/mL) | 25 | 5 | 1 | 0.92 | 30 | 853 (≈ 500 µg/mL) | 1.4 | 803 (≈ 471 µg/mL) | 2 | 0.94 | 1 |
| C=C1CC[C@H]2[C@@H](/C=C(\C)C(=O)[C@@]3(O)C[C@H](C)[C@H](O)[C@@H]3[C@H]1OC(=O)/C=C/c1ccccc1)C2(C)C | 1 | 1.3 | 993 (≈ 461 µg/mL) | 30 | 3.93 | 1 | 0.92 | 65 | 1080 (≈ 500 µg/mL) | 1.4 | 1010 (≈ 470 µg/mL) | 2 | 0.93 | 1 |
| CCCCC(CC)C(=O)O[C@@H]1[C@@H]2[C@@H](OC(=O)C(CC)CCCC)[C@]3(CC[C@H]4[C@@H](/C=C(\C)C(=O)[C@@]2(O)C[C@@H]1C)C4(C)C)CO3 (stereo not given in full) | 1 | 1.3 | 799 (≈ 482 µg/mL) | 20 | 6.45 | 1 | 0.96 | 30 | 830 (≈ 500 µg/mL) | 1.4 | 800 (≈ 482 µg/mL) | 2 | 0.96 | 1 |
| CC(=O)O[C@@H]1[C@@H]2[C@@H](OC(C)=O)[C@]3(CC[C@H]4[C@@H](/C=C(\C)C(=O)[C@@]2(OC(C)=O)C[C@@H]1C)C4(C)C)CO3 | 1 | 1.3 | 519 (≈ 247 µg/mL) | 75 | 2.7 | 1 | 0.98 | 20 | 525 (≈ 250 µg/mL) | 1.4 | 529 (≈ 252 µg/mL) | 2 | 0.99 | 1 |
| CCCC(=O)O[C@@H]1[C@@H]2[C@@H](OC(C)=O)[C@]3(CC[C@H]4[C@@H](/C=C(\C)C(=O)[C@@]2(OC(C)=O)C[C@@H]1C)C4(C)C)CO3 | 1 | 1.3 | 1000 (≈ 505 µg/mL) | 25 | 2.5 | 1 |  | 10 | 992 (≈ 501 µg/mL) | 1.4 | 901 (≈ 455 µg/mL) | 2 | 0.9 | 1 |
